From publication PMC8451688 (Journal of Enzyme Inhibition and Medicinal Chemistry, 2021) come the findings set out here.

Like-named read-outs stand apart in the source and are kept apart here.

In assay [1] the test system is A549 cells. Description: cells. It is filed as cell-based, human. Conditions: mean of triplicate; for IC50 (%inhibition ± SD) A549: Table 3.
The subject of the next assay is PC-3 cells. The format is cell-based, human. Conditions: Table 3; MTT; mean of triplicate.
Another assay deals with HepG2 cells. It is filed as cell-based, human. Conditions: Table 3; MTT; mean of triplicate.
A further assay has as its system NRK-52E cells. It is filed as cell-based. To be noted: Table 3; normal rat kidney cell line; MTT.
Assay [2] deals with A549 cells. Description: Cell cycle analysis by PI flow cytometry. It is filed as cell-based, human. Conditions: 24 h. The method, boiled down: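 A549 cells were treated for 24 h with test compound at 0, 4 or 8 µM, with 0.1% DMSO as control. Cells were collected and washed twice in cold PBS, then fixed in cold 70% ethanol overnight at 4 °C. They were treated with 1 mg/mL RNase A for 30 min at 37 °C, stained with PI for 30 min at 4 °C in the dark, and analysed by flow cytometry.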
On the technique in general: Flow cytometry measures light scatter and fluorescence of single cells or particles in a stream.

Where [3] appears, read: Homo sapiens, A549, read-out: IC50 A549, MTT.

One may read the IC50 as the concentration that gives 50% inhibition.

Consider `O=C(CN1C(=O)/C(=C/c2ccc(O)cc2)SC1=S)Nc1ccccc1` [I16, (Z)-2-(5-(4-hydroxybenzylidene)-4-oxo-2-thioxothiazolidin-3-yl)-N-phenylacetamide], for which the IC50 with A549 cells [1] (setting [3]) amounted to 16.8 ± 3.66 µM.
Regarding “(Z)-2-(5-(4-(dimethylamino)benzylidene)-4-oxo-2-thioxothiazolidin-3-yl)-N-phenylacetamide [I20]”, in the assay on A549 cells [1] (MTT), the “IC50 (%inhibition ± SD) A549” value is given as 7.00 ± 1.06%. Also, the IC50 in the assay with A549 cells [1] (read-out: IC50 A549, MTT) turned out to be 7 ± 1.06 µM. Besides, the “IC50 (%inhibition ± SD) PC-3” value with PC-3 cells is 19.9 ± 5.56%. Also, the “IC50 (%inhibition ± SD) HepG2” value in the assay on HepG2 cells stood at 20.3 ± 2.93%. In addition, in the assay on NRK-52E cells, the “IC50 (%inhibition ± SD) NRK-52E” value was found to be 14.7 ± 1.58%. Further, the “percentage of cells in G2/M” value in the assay with A549 cells [2] (A549, 4 µM) came out at 10.92%; with A549 cells [2] (A549, 8 µM) it was 15.45%.
In the case of `O=C(CN1C(=O)/C(=C/c2ccco2)SC1=S)Nc1ccccc1` [I24, (Z)-2-(5-(furan-2-ylmethylene)-4-oxo-2-thioxothiazolidin-3-yl)-N-phenylacetamide], the “IC50 (%inhibition ± SD) PC-3” value in the assay with PC-3 cells was found to be 25.1 ± 3.39%. Also, the “IC50 (%inhibition ± SD) NRK-52E” value in the assay with NRK-52E cells was determined as 20.1 ± 2.12%.
Consider `COc1ccccc1/C=C1\SC(=S)N(CC(=O)Nc2ccccc2)C1=O` [I5, (Z)-2–(5-(2-methoxybenzylidene)-4-oxo-2-thioxothiazolidin-3-yl)-N-phenylacetamide], for which, in the assay on A549 cells [1] (setting [3]), the IC50 turned out to be 13.4 ± 5.03 µM. Moreover, the “IC50 (%inhibition ± SD) A549” value in the assay with A549 cells [1] (MTT) came out at 13.4 ± 5.03%. Moreover, the “IC50 (%inhibition ± SD) HepG2” value with HepG2 cells stood at 36.4 ± 8.00%. In addition, the “IC50 (%inhibition ± SD) NRK-52E” value in the assay with NRK-52E cells was 17.4 ± 4.57%.
In the case of `O=C(CN1C(=O)/C(=C/c2ccc(Cl)cc2Cl)SC1=S)Nc1ccccc1` [I21, (Z)-2-(5-(2,4-dichlorobenzylidene)-4-oxo-2-thioxothiazolidin-3-yl)-N-phenylacetamide], in the assay with A549 cells [1] (setting [3]), the half-maximal inhibitory concentration (IC50) came out at 36.9 ± 1.36 µM.
Consider `O=C(CN1C(=O)/C(=C/c2cccc(O)c2)SC1=S)Nc1ccccc1` [I10, (Z)-2–(5-(3-hydroxybenzylidene)-4-oxo-2-thioxothiazolidin-3-yl)-N-phenylacetamide], for which the 50% inhibitory concentration (IC50) with A549 cells [1] (setting [3]) was found to be 42.8 ± 6.5 µM.
The same measure, in the same setting: to `O=C(CN1C(=O)/C(=C/c2ccccc2O)SC1=S)Nc1ccccc1` [I4, (Z)-2–(5-(2-hydroxybenzylidene)-4-oxo-2-thioxothiazolidin-3-yl)-N-phenylacetamide] belongs 15.8 ± 3.03 µM; to `O=C(CN1C(=O)/C(=C/c2cccs2)SC1=S)Nc1ccccc1` [I25, (Z)-2–(4-oxo-5-(thiophen-2-ylmethylene)-2-thioxothiazolidin-3-yl)-N-phenylacetamide], 16 ± 3.46 µM.
`O=C(CN1C(=O)/C(=C/c2cccc(Cl)c2)SC1=S)Nc1ccccc1` [I8, (Z)-2–(5-(3-chlorobenzylidene)-4-oxo-2-thioxothiazolidin-3-yl)-N-phenylacetamide]: in the assay with A549 cells [1] (setting [3]), the IC50 came out at 31 ± 2.21 µM.
On the same count and under the same terms, to `COc1cccc(NC(=O)CN2C(=O)/C(=C/c3ccco3)SC2=S)c1` [I33, (Z)-2–(5-(furan-2-ylmethylene)-4-oxo-2-thioxothiazolidin-3-yl)-N-(3-methoxyphenyl)acetamide] belongs 46.5 ± 7.31 µM.
Same read-out and setting: to `O=C(CN1C(=O)/C(=C/c2ccccn2)SC1=S)Nc1ccccc1` [I28, (Z)-2-(4-oxo-5-(pyridin-2-ylmethylene)-2-thioxothiazolidin-3-yl)-N-phenylacetamide] belongs 17.3 ± 3.9 µM; to `O=C(CN1C(=O)/C(=C/c2cccc([N+](=O)[O-])c2)SC1=S)Nc1ccccc1` [I6, (Z)-2–(5-(3-nitrobenzylidene)-4-oxo-2-thioxothiazolidin-3-yl)-N-phenylacetamide], 22.9 ± 2.07 µM; to `O=C(CN1C(=O)/C(=C/c2cccc(F)c2)SC1=S)Nc1ccccc1` [I7, (Z)-2–(5-(3-fluorobenzylidene)-4-oxo-2-thioxothiazolidin-3-yl)-N-phenylacetamide], 29.6 ± 3.72 µM.
The same measure, in the same setting: the same measure for `COc1cccc(NC(=O)CN2C(=O)/C(=C/c3cccs3)SC2=S)c1` [I34, (Z)-N-(3-methoxyphenyl)-2–(4-oxo-5-(thiophen-2-ylmethylene)-2-thioxothiazolidin-3-yl)acetamide]: 17.8 ± 3.75 µM; for `O=C(CN1C(=O)/C(=C/c2ccc[nH]2)SC1=S)Nc1ccccc1` [I26, (Z)-2-(5-((1H-pyrrol-2-yl)methylene)-4-oxo-2-thioxothiazolidin-3-yl)-N-phenylacetamide]: 20 ± 4.25 µM.
As to `O=C(CN1C(=O)/C(=C/c2ccc(Cl)cc2)SC1=S)Nc1ccccc1` [I15, (Z)-2–(5-(4-chlorobenzylidene)-4-oxo-2-thioxothiazolidin-3-yl)-N-phenylacetamide], the “IC50 (%inhibition ± SD) PC-3” value in the assay on PC-3 cells is on record as 17.6 ± 2.51%. For the same compound, the “IC50 (%inhibition ± SD) HepG2” value in the assay with HepG2 cells came out at 20.6 ± 5.19%. Besides, the “IC50 (%inhibition ± SD) NRK-52E” value in the assay with NRK-52E cells is reported as 15.1 ± 2.45%.
`O=C(CN1C(=O)/C(=C/c2ccncc2)SC1=S)Nc1ccccc1` [I29, (Z)-2-(4-oxo-5-(pyridin-4-ylmethylene)-2-thioxothiazolidin-3-yl)-N-phenylacetamide]: the half-inhibitory concentration (IC50) in the assay on A549 cells [1] (setting [3]) came to 26.4 ± 8 µM.
On to `O=C(CN1C(=O)/C(=C/c2ccccc2)SC1=S)Nc1ccccc1` [I1, (Z)-2–(5-benzylidene-4-oxo-2-thioxothiazolidin-3-yl)-N-phenylacetamide], for which the IC50 with A549 cells [1] (setting [3]) amounted to 11.3 ± 1.5 µM. In the assay with A549 cells [1] (MTT), the “IC50 (%inhibition ± SD) A549” value is 11.3 ± 1.50%. Moreover, the “IC50 (%inhibition ± SD) PC-3” value in the assay with PC-3 cells turned out to be 21.7 ± 2.89%. In the assay with HepG2 cells, the “IC50 (%inhibition ± SD) HepG2” value was 24.7 ± 8.91%. The “IC50 (%inhibition ± SD) NRK-52E” value with NRK-52E cells came out at 13.1 ± 3.58%.
Consider `CC(C)c1ccc(/C=C2\SC(=S)N(CC(=O)Nc3ccccc3)C2=O)cc1` [I17, (Z)-2-(5-(4-isopropylbenzylidene)-4-oxo-2-thioxothiazolidin-3-yl)-N-phenylacetamide], for which the half-maximal inhibitory concentration (IC50) with A549 cells [1] (setting [3]) was determined as 20.7 ± 3.33 µM.
As for “(Z)-2-(5-(cyclohex-2-en-1-ylmethylene)-4-oxo-2-thioxothiazolidin-3-yl)-N-phenylacetamide [I27]”, in the assay on A549 cells [1] (read-out: IC50 A549, MTT), the 50% inhibitory concentration (IC50) came out at 51.3 ± 9.09 µM.
As for `O=C(CN1C(=O)/C(=C/c2ccc(F)cc2)SC1=S)Nc1ccccc1` [I14, (Z)-2–(5-(4-fluorobenzylidene)-4-oxo-2-thioxothiazolidin-3-yl)-N-phenylacetamide], the IC50 in the assay with A549 cells [1] (setting [3]) was found to be 18.8 ± 3.31 µM.
The same measure, in the same setting: to `COc1cccc(NC(=O)CN2C(=O)/C(=C/c3ccccc3)SC2=S)c1` [I30, (Z)-2-(5-benzylidene-4-oxo-2-thioxothiazolidin-3-yl)-N-(3-methoxyphenyl)acetamide] belongs 22.1 ± 3.41 µM.
For the compound “(Z)-2-(5-(2-hydroxy-3-methoxybenzylidene)-4-oxo-2-thioxothiazolidin-3-yl)-N-phenylacetamide [I22]”, in the assay with A549 cells [1] (read-out: IC50 A549, MTT), the IC50 is 84.9 ± 9 µM.
In the case of `O=C(CN1C(=O)/C(=C/c2ccccc2F)SC1=S)Nc1ccccc1` [I2, (Z)-2–(5-(2-fluorobenzylidene)-4-oxo-2-thioxothiazolidin-3-yl)-N-phenylacetamide], in the assay on A549 cells [1] (read-out: IC50 A549, MTT), the concentration for half-maximal inhibition (IC50) stood at 22.7 ± 5.45 µM.
For `COc1cccc(NC(=O)CN2C(=O)/C(=C/C3CC3)SC2=S)c1` [I32, (Z)-2–(5-(cyclopropylmethylene)-4-oxo-2-thioxothiazolidin-3-yl)-N-(3-methoxyphenyl)acetamide], the IC50 in the assay with A549 cells [1] (setting [3]) turned out to be 39.1 ± 5.62 µM.
Take `O=C(CN1C(=O)/C(=C/c2ccc(C(F)(F)F)cc2)SC1=S)Nc1ccccc1` [I13, (Z)-2-(4-oxo-2-thioxo-5-(4-(trifluoromethyl)benzylidene)thiazolidin-3-yl)-N-phenylacetamide]: in the assay on A549 cells [1] (setting [3]), the concentration for half-maximal inhibition (IC50) is 20.1 ± 3.13 µM.
With `CCOc1ccc(/C=C2\SC(=S)N(CC(=O)Nc3ccccc3)C2=O)cc1` [I19, (Z)-2-(5-(4-ethoxybenzylidene)-4-oxo-2-thioxothiazolidin-3-yl)-N-phenylacetamide], the “IC50 (%inhibition ± SD) PC-3” value in the assay with PC-3 cells is listed as 18.1 ± 3.68%. In addition, the “IC50 (%inhibition ± SD) HepG2” value with HepG2 cells is reported as 18.8 ± 5.40%. Also, the “IC50 (%inhibition ± SD) NRK-52E” value in the assay with NRK-52E cells turned out to be 11.0 ± 3.10%.
In the case of `O=C(CN1C(=O)/C(=C/C2CC2)SC1=S)Nc1ccccc1` [I23, (Z)-2-(5-(cyclopropylmethylene)-4-oxo-2-thioxothiazolidin-3-yl)-N-phenylacetamide], the IC50 with A549 cells [1] (setting [3]) is 15.7 ± 0.98 µM.
Same read-out and setting: the same measure for `O=C(CN1C(=O)/C(=C/c2ccc([N+](=O)[O-])cc2)SC1=S)Nc1ccccc1` [I12, (Z)-2–(5-(4-nitrobenzylidene)-4-oxo-2-thioxothiazolidin-3-yl)-N-phenylacetamide]: 23.6 ± 3 µM.
